Experimental data: ChEMBL document CHEMBL3352594 (J Med Chem, 2014)
The source made the active and inactive calls. The calls are words filed in the database; no cut-off is given here.

How the values were obtained:
Macrophage [1] = assay: Selectivity index, ratio of IC50 for C57BL/6 mouse macrophages to IC50 for LPS-induced NO production in C57BL/6 mouse macrophages
Macrophage [2] = assay: Inhibition of intrinsic NO production in C57BL/6 mouse macrophages at 10 uM measured after 24 hrs by Griess method; assay type: functional, cell-based
Outline: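 Unstimulated peritoneal macrophages (no LPS) cultured 2 h, then exposed to compound at 10 μM for 24 h. Supernatant nitrite measured by Griess assay at 570 nm against a standard curve; untreated, vehicle and LPS (1 μg/mL) wells as controls. Three independent experiments, mean ± SEM.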

[3] = Cytotoxicity against C57BL/6 mouse macrophages after 24 hrs by MTT assay; assay type: cell-based; details: C57BL/6, Macrophage
Outline: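 Thioglycollate-elicited peritoneal macrophages from male C57BL/6 mice, 1 × 10^5 cells/well, adhered 2 h, then exposed to compounds 24 h. Washed, MTT (5 mg/mL in PBS) added 4 h at 37 °C, formazan dissolved in DMSO, absorbance 570 nm.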

Macrophage [4] = assay: Inhibition of LPS-induced NO production in C57BL/6 mouse macrophages preincubated with compound for 1 hr before LPS challenge measured after 24 hrs by Griess method; assay type: functional, cell-based; details: C57BL/6, Macrophage
Outline: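 Peritoneal macrophages harvested from male C57BL/6J mice 3 days after ip thioglycollate; 1 × 10^5 cells/well in RPMI-1640 + 5% newborn calf serum, nonadherent cells removed after 2 h. Compounds added 1 h before LPS 1 μg/mL; 24 h later supernatant nitrite read by Griess reagent at 570 nm against a nitrite standard curve. IC50 from ≥2 experiments in triplicate; selectivity index = cytotoxicity IC50 / NO-inhibition IC50.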

Macrophage [5] = assay: Inhibition of LPS-induced iNOS expression in C57BL/6 mouse macrophages preincubated at 1 uM for 1 hr before LPS challenge measured after 24 hrs by immunoblotting; assay type: functional, cell-based
Outline: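 Male C57BL/6 peritoneal macrophages pretreated 1 h with compound at 1 μM, then LPS 1 μg/mL for 24 h. Lysates resolved on 10% SDS-PAGE and transferred to PVDF; blots probed with rabbit anti-iNOS and anti-β-actin (1:1000, overnight 4 °C), visualized by ECL. iNOS/β-actin ratio from densitometry; three independent experiments, mean ± SEM.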

Mus musculus [6] = assay: Antiinflammatory activity in specific pathogen-free COPD-like lung inflammation BALB/c mouse model assessed as inhibition of white blood cells at 2 umol/kg/day, po for 35 days measured 24 hrs post last dose relative to vehicle-treated control; assay type: functional, organism-based
Outline: (§1)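 Male SPF BALB/c mice (18−20 g) given cigarette smoke 5 min twice daily (days 2−13, 15−35) plus LPS 20 μg in 30 μL saline on days 1 and 14. Oral dosing 1 h before first exposure, daily for 35 days. BAL (3 × 0.8 mL ice-cold saline) collected about 24 h after final dose. Centrifuged pellet resuspended in 200 μL PBS and counted by hemocytometer for differential cells.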

Mus musculus [7] = assay: Antiinflammatory activity in Kunming mouse assessed as inhibition of croton oil-induced ear edema at 77 umol/kg, sc administered before challenge relative to vehicle-treated control; assay type: functional
Outline: (§2)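 Male Kunming mice; croton oil applied topically to left ear at 0.4 mg/ear. Test agent or equal-volume vehicle given 1 h before (po 5, 10, 20 μmol/kg; sc 77, 154, 308 μmol/kg). Euthanized under pentobarbital 4 h after croton oil; 8 mm ear punches weighed, left minus right weight = edema; inhibition vs vehicle group. n = 10 (po) or 8–9 (sc); mean ± SEM.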

[8] = Toxicity in Kunming mouse administered orally as single dose measured over 14 days; assay type: organism-based; details: in vivo, po
Outline: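 SPF Kunming mice, half male and half female, fasted 16 h with water allowed, then weighed and randomized at 10/group. Single gavage dose (0.1 mL/10 g) at various doses, with solvent-only controls. Survival monitored for 14 days.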

Mus musculus [9] = assay: Antiinflammatory activity in specific pathogen-free COPD-like lung inflammation BALB/c mouse model assessed as inhibition of TNFalpha level at 2 umol/kg/day, po for 35 days measured 24 hrs post last dose relative to vehicle-treated control; assay type: functional, organism-based
Outline: (§3)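 Male SPF BALB/c mice (18−20 g) exposed to cigarette smoke 5 min twice daily on days 2−13 and 15−35, with 20 μg LPS in 30 μL saline on days 1 and 14. Dosed orally 1 h before first exposure, daily for 35 days. Lungs lavaged 3× with 0.8 mL ice-cold saline about 24 h after last dose. Supernatant cytokines measured by ELISA. n = 8−11, mean ± SEM, Student's t test.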

Mus musculus [10] = assay: Antiinflammatory activity in Kunming mouse assessed as inhibition of croton oil-induced ear edema at 20 umol/kg, po administered before challenge relative to vehicle-treated control; assay type: functional; outline: as §2
Mus musculus [11] = assay: Antiinflammatory activity in specific pathogen-free COPD-like lung inflammation BALB/c mouse model assessed as inhibition of eosinophils at 2 umol/kg/day, po for 35 days measured 24 hrs post last dose relative to vehicle-treated control; assay type: functional, organism-based; outline: as §1
Mus musculus [12] = assay: Antiinflammatory activity in specific pathogen-free COPD-like lung inflammation BALB/c mouse model assessed as inhibition of IL-1beta level at 2 umol/kg/day, po for 35 days measured 24 hrs post last dose relative to vehicle-treated control; assay type: functional, organism-based; outline: as §3
Mus musculus [13] = assay: Antiinflammatory activity in Kunming mouse assessed as inhibition of croton oil-induced ear edema at 308 umol/kg, sc administered before challenge relative to vehicle-treated control; assay type: functional; outline: as §2
Mus musculus [14] = assay: Antiinflammatory activity in Kunming mouse assessed as inhibition of croton oil-induced ear edema at 10 umol/kg, po administered before challenge relative to vehicle-treated control; assay type: functional; outline: as §2
Mus musculus [15] = assay: Antiinflammatory activity in Kunming mouse assessed as inhibition of croton oil-induced ear edema at 5 umol/kg, po administered before challenge relative to vehicle-treated control; assay type: functional; outline: as §2
Mus musculus [16] = assay: Antiinflammatory activity in specific pathogen-free COPD-like lung inflammation BALB/c mouse model assessed as inhibition of IL-6 level at 2 umol/kg/day, po for 35 days measured 24 hrs post last dose relative to vehicle-treated control; assay type: functional, organism-based; outline: as §3
Mus musculus [17] = assay: Antiinflammatory activity in specific pathogen-free COPD-like lung inflammation BALB/c mouse model assessed as inhibition of IL-8 level at 2 umol/kg/day, po for 35 days measured 24 hrs post last dose relative to vehicle-treated control; assay type: functional
Outline: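 SPF male BALB/c mice (18−20 g) exposed to cigarette smoke 5 min twice daily (days 2–13, 15–35) plus 20 μg LPS in 30 μL saline (days 1, 14). Oral drug 2 μmol/kg daily for 35 days, 1 h before exposure. Killed ~24 h after last dose; lungs lavaged 3× with 0.8 mL ice-cold saline; IL-8 in BAL supernatant by ELISA; n = 8−11, mean ± SEM.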

Mus musculus [18] = assay: Antiinflammatory activity in Kunming mouse assessed as inhibition of croton oil-induced ear edema at 154 umol/kg, sc administered before challenge relative to vehicle-treated control; assay type: functional; outline: as §2
Mus musculus [19] = assay: Antiinflammatory activity in specific pathogen-free COPD-like lung inflammation BALB/c mouse model assessed as inhibition of neutrophils at 2 umol/kg/day, po for 35 days measured 24 hrs post last dose relative to vehicle-treated control; assay type: functional; outline: as §1

IC50 (Macrophage [4]) [µM] | SMILES | Ratio IC50 (Macrophage [1]) | inhibition (Macrophage [2]) | IC50 [3] [µM] | inhibition (Macrophage [5]) | other results
0.047 | COC(=O)[C@]12OC[C@]34[C@H]([C@@H](O)[C@@H]1O)[C@@]1(C)CC(=O)C(OC(=O)CCC(=O)OCc5ccc(OCc6c(-c7ccccc7)no[n+]6[O-])cc5)=C(C)[C@@H]1C[C@H]3OC(=O)[C@H](OC(=O)C=C(C)C)[C@@H]24 | 3.2 | Active | 0.15 | – | –
1.1 | CC(C)=CC(=O)O[C@H]1C(=O)O[C@@H]2C[C@H]3C(C)=C(O)C(=O)C[C@]3(C)[C@H]3[C@@H](O)[C@H](O)[C@]4(C(=O)OCCCCOc5no[n+]([O-])c5S(=O)(=O)c5ccccc5)OC[C@]32[C@@H]14 | 2.7 | – | 3 | – | –
0.38 | COC(=O)[C@]12OC[C@]34[C@H]([C@@H](O)[C@@H]1O)[C@@]1(C)CC(=O)C(O)=C(C)[C@@H]1C[C@H]3OC(=O)[C@H](OC(=O)CCC(=O)OCc1ccc(OCc3c(-c5ccccc5)no[n+]3[O-])cc1)[C@@H]24 | 2.2 | – | 0.82 | – | –
0.69 | COC(=O)[C@]12OC[C@]34[C@H]([C@@H](O)[C@@H]1O)[C@@]1(C)CC(=O)C(OC(=O)c5ccccc5C(=O)OCCCCOc5no[n+]([O-])c5S(=O)(=O)c5ccccc5)=C(C)[C@@H]1C[C@H]3OC(=O)[C@H](OC(=O)C=C(C)C)[C@@H]24 | 1.9 | – | 1.3 | – | –
2.2 | CC(C)=CC(=O)O[C@H]1C(=O)O[C@@H]2C[C@H]3C(C)=C(O)C(=O)C[C@]3(C)[C@H]3[C@@H](O)[C@H](O)[C@]4(C(=O)OCc5ccc(OCc6c(-c7ccccc7)no[n+]6[O-])cc5)OC[C@]32[C@@H]14 | 1.8 | – | 3.9 | – | –
11 | CC(C)=CC(=O)O[C@H]1C(=O)O[C@@H]2C[C@H]3C(C)=C(O)C(=O)C[C@]3(C)[C@H]3[C@@H](O)[C@H](OC(=O)CCC(=O)OCCCCOc4no[n+]([O-])c4S(=O)(=O)c4ccccc4)[C@]4(C(=O)O)OC[C@]32[C@@H]14 | – | inactive | > 10 | Active | –
2.1 | COC(=O)[C@]12OC[C@]34[C@H]([C@@H](O)[C@@H]1O)[C@@]1(C)CC(=O)C(OCc5ccc(OCc6c(-c7ccccc7)no[n+]6[O-])cc5)=C(C)[C@@H]1C[C@H]3OC(=O)[C@H](OC(=O)C=C(C)C)[C@@H]24 | >4.7 | – | > 10 | – | –
0.05 | COC(=O)[C@]12OC[C@]34[C@H]([C@@H](O)[C@@H]1O)[C@@]1(C)CC(=O)C(O)=C(C)[C@@H]1C[C@H]3OC(=O)[C@H](OC(=O)C=C(C)C)[C@@H]24 [BRUSATOL] | – | – | 0.14 | – | inhibition in vivo at 20 µmol/kg (Mus musculus [10]): 46.8%; inhibition in vivo at 10 µmol/kg (Mus musculus [14]): 27.1%; inhibition in vivo at 5 µmol/kg (Mus musculus [15]): 24.3%; inhibition in vivo at 2 µmol/kg (Mus musculus [17]): 46%
0.21 | COC(=O)[C@]12OC[C@]34[C@H]([C@@H](O)[C@@H]1O)[C@@]1(C)CC(=O)C(O)=C(C)[C@@H]1C[C@H]3OC(=O)[C@H](OC(=O)CCC(=O)OCCCCOc1no[n+]([O-])c1S(=O)(=O)c1ccccc1)[C@@H]24 | 5.7 | – | 1.2 | – | –
1.3 | CC(C)=CC(=O)O[C@H]1C(=O)O[C@@H]2C[C@H]3C(C)=C(OC(=O)CCC(=O)OCCCCOc4no[n+]([O-])c4S(=O)(=O)c4ccccc4)C(=O)C[C@]3(C)[C@H]3[C@@H](O)[C@H](O)[C@]4(C(=O)O)OC[C@]32[C@@H]14 | >7.6 | inactive | > 10 | Active | –

SMILES | IC50 (Macrophage [4]) [µM] | Ratio IC50 (Macrophage [1]) | inhibition (Macrophage [2]) | IC50 [3] [µM] | inhibition (Macrophage [5]) | other results
CC(C)=CC(=O)O[C@H]1C(=O)O[C@@H]2C[C@H]3C(C)=C(OC(=O)CCC(=O)OCCCCOc4no[n+]([O-])c4S(=O)(=O)c4ccccc4)C(=O)C[C@]3(C)[C@H]3[C@@H](O)[C@H](OC(=O)CCC(=O)OCCCCOc4no[n+]([O-])c4S(=O)(=O)c4ccccc4)[C@]4(C(=O)O)OC[C@]32[C@@H]14 | 0.067 | >149 | inactive | > 10 | Active | inhibition (Mus musculus [6]): Active; inhibition in vivo at 77 µmol/kg (Mus musculus [7]): 31.4%; LD50 at 336 h [8]: > 3850 µmol/kg; inhibition (Mus musculus [9]): Active; inhibition in vivo at 20 µmol/kg (Mus musculus [10]): 7.8%; inhibition (Mus musculus [11]): Active; inhibition (Mus musculus [12]): Active; inhibition in vivo at 308 µmol/kg (Mus musculus [13]): 76.5%; inhibition in vivo at 10 µmol/kg (Mus musculus [14]): 6.4%; inhibition in vivo at 5 µmol/kg (Mus musculus [15]): 0.9%; inhibition (Mus musculus [16]): Active; inhibition in vivo at 2 µmol/kg (Mus musculus [17]): 48%; inhibition in vivo at 154 µmol/kg (Mus musculus [18]): 61%
CC(C)=CC(=O)O[C@H]1C(=O)O[C@@H]2C[C@H]3C(C)=C(O)C(=O)C[C@]3(C)[C@H]3[C@@H](O)[C@H](O)[C@]4(C(=O)O)OC[C@]32[C@@H]14 | > 10 | – | Active | > 10 | Active | –
COC(=O)[C@]12OC[C@]34[C@H]([C@@H](O)[C@@H]1O)[C@@]1(C)CC(=O)C(OC(=O)CCC(=O)OCCCCOc5no[n+]([O-])c5S(=O)(=O)c5ccccc5)=C(C)[C@@H]1C[C@H]3OC(=O)[C@H](OC(=O)C=C(C)C)[C@@H]24 | 0.089 | 8.9 | inactive | 0.79 | – | inhibition in vivo at 2 µmol/kg (Mus musculus [19]): 85%; inhibition (Mus musculus [6]): Active; LD50 at 336 h [8]: 41.1 µmol/kg; inhibition (Mus musculus [9]): Active; inhibition in vivo at 20 µmol/kg (Mus musculus [10]): 53.9%; inhibition (Mus musculus [11]): Active; inhibition (Mus musculus [12]): Active; inhibition in vivo at 10 µmol/kg (Mus musculus [14]): 39.9%; inhibition in vivo at 5 µmol/kg (Mus musculus [15]): 29.4%; inhibition (Mus musculus [16]): Active
